Assay [1] deals with T1, Neuronal acetylcholine receptor; alpha4/beta2 (Homo sapiens) (UniProt P17787+P43681). The experiment in a line: Activity at human nAChR alpha4beta2 expressing Xenopus oocytes assessed as stimulation of nicotine-induced current at 10 uM by two-electrode voltage-clamp method. It counts as cell-based. Particulars: Oocyte. In a few lines: (§1)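 Oocytes injected with 0.005–50 ng mRNA per subunit (α4β2 and α3β4 at 1:1; α1β1γδ at 1:1:1:1; α7 and 5-HT3A single). Two-electrode voltage clamp at −70 mV, 3–14 days post-injection. Ca²⁺-free Ringer's with BaCl₂ replacing Ca²⁺ (pH 7.4) to limit Ca²⁺-activated Cl⁻ currents. Rapid linear-array application. Current expressed as I/I_max; concentration–effect data fit to a four-parameter logistic. For α7, agonist was fixed at EC₅.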
(Two-electrode voltage clamp is typically applied to oocytes expressing channels or transporters.)

Assay [2] has as its target T2, Neuronal acetylcholine receptor subunit alpha-7 (Homo sapiens, UniProt P36544). Nature of the assay: Activation of human alpha-7 nAChR expressed in Xenopus oocytes assessed as modulation of nicotine-induced current by two-electrode voltage-clamp method. It counts as cell-based, Oocyte. In a few lines:
as §1

Assay [3] concerns the target T2, Neuronal acetylcholine receptor subunit alpha-7. The experiment in a line: Activation of human alpha-7 nAChR expressed in Xenopus oocytes assessed as modulation of nicotine-induced current by measuring ratio of I/Imax current by two-electrode voltage-clamp method. Format: cell-based. Particulars: Oocyte. In a few lines: as §1
Assay [4] concerns the target T3, 5-hydroxytryptamine receptor 3A (Homo sapiens) (UniProt P46098).
T3 sequence (whole entry): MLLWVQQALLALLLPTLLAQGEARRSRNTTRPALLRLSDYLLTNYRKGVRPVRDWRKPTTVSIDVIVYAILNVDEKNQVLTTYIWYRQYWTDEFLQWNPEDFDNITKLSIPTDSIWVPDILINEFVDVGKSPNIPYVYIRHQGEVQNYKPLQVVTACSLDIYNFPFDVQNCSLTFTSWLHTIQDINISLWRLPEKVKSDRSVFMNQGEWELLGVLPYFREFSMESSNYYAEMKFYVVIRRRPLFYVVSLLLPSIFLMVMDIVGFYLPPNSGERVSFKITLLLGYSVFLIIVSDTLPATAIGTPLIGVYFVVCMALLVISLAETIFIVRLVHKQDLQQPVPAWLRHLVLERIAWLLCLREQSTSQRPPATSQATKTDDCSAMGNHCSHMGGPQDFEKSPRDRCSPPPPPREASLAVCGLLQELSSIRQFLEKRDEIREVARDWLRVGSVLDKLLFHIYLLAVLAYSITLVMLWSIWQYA
Nature of the assay: Activity at human 5HT3A receptor expressed in Xenopus oocytes assessed as stimulation of […] current at 10 uM by two-electrode voltage-clamp method. The conditions noted are these: Oocyte. Format: cell-based. In a few lines:
as §1

Assay [5] concerns the target GABA-A receptor; alpha-2/beta-3/gamma-2 (Homo sapiens) (UniProt P18507+P28472+P47869). Nature of the assay: Activation of human GABAA alpha-2-beta-3-gamma-2L receptor expressed in Xenopus oocytes assessed as modulation of GABA-induced current by measuring ratio of I/Imax current by two-electrode voltage-clamp method. The conditions noted are these: Oocyte.
In assay [6] the target is T1, Neuronal acetylcholine receptor; alpha4/beta2 (Homo sapiens). The experiment in a line: Activation of human nAChR alpha-4-beta-2 expressed in Xenopus oocytes assessed as modulation of nicotine-induced current by measuring ratio of I/Imax current by two-electrode voltage-clamp method. The conditions noted are these: Oocyte. Format: cell-based. Summed up: as §1
Assay [7] has as its target T4, GABA-A receptor; alpha-2/beta-3/gamma-2 (Homo sapiens, UniProt P18507+P28472+P47869).
T4 sequence (P18507 whole entry): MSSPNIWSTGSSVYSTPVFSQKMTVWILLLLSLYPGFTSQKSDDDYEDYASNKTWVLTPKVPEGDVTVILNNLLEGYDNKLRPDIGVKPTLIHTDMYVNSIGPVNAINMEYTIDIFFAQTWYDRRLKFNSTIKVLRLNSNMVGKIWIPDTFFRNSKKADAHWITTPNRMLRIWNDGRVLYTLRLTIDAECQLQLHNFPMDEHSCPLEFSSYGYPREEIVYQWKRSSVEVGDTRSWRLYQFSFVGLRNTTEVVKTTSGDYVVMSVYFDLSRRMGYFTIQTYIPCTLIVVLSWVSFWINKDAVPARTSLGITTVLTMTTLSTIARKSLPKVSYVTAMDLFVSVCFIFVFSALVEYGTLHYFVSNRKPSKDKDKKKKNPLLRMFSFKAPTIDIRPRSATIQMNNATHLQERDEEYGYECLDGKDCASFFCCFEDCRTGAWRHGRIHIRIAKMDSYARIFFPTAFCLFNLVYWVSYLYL
T4 sequence (P28472 whole entry): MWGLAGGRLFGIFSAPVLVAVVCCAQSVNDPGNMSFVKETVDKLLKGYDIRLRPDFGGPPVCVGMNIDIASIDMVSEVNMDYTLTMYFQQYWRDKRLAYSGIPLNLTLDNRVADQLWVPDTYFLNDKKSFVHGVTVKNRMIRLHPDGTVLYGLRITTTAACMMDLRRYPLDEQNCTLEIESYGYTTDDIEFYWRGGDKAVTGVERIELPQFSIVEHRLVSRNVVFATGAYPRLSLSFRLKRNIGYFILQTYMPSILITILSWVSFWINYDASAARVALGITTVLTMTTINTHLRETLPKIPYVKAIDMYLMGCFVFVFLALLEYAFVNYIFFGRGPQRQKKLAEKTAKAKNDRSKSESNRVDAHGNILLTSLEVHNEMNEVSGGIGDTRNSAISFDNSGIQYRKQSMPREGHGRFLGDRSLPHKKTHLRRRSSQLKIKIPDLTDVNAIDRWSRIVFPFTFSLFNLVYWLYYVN
T4 sequence (P47869 whole entry): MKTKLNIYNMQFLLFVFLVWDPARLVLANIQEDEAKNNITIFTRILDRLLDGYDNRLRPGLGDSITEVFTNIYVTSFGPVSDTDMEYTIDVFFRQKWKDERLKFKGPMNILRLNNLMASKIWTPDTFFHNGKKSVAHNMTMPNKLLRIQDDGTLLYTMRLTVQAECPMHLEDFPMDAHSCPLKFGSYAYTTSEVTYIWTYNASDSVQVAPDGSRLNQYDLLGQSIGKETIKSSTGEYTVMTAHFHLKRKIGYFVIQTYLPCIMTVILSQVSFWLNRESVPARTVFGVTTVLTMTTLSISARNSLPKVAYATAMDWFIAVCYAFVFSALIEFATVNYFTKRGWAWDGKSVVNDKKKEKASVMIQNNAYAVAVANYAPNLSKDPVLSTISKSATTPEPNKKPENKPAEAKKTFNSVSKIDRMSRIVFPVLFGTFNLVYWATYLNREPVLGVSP
The experiment in a line: Activation of human GABAA alpha-2-beta-3-gamma-2L receptor expressed in Xenopus oocytes assessed as modulation of GABA-induced current by two-electrode voltage-clamp method.

Each structure is given as a SMILES string. Active and inactive are the calls of the source. No cut-off for these calls is given here.

T2 sequence (P36544 whole entry): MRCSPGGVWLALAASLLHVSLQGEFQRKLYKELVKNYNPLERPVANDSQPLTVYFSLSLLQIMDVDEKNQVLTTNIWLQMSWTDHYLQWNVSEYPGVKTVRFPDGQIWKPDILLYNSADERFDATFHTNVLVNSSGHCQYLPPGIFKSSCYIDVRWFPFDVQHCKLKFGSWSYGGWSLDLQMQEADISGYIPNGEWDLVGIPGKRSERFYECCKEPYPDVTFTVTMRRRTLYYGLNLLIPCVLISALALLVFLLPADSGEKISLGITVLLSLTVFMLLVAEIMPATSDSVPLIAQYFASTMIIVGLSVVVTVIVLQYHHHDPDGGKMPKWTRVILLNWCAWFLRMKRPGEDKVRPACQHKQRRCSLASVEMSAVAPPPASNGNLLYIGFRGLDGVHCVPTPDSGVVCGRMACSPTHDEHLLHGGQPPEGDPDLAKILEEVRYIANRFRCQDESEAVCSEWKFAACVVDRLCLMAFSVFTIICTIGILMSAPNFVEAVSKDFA

One may read the EC50 as the midpoint of the concentration-response curve. For the compound `CCOC(=O)/C(=C\Nc1ccc(OCC)cc1)C(=O)c1ccccc1Cl`, the outcome in assay [1], in assay [4] and in assay [6] was inactive. In addition, the half-maximal effective concentration (EC50) in assay [2] amounted to 1800 nM; in assay [7], 200 nM. For the same compound, the values for the Ratio in assay [3] and in assay [5] were 0.86 and 0.93, respectively.

The values are drawn from ChEMBL document CHEMBL1142221, “Nootropic alpha7 nicotinic receptor allosteric modulator derived from GABAA receptor modulators” (Proc Natl Acad Sci U S A, 2007).
